ZTA DNA inh – ZTA (EBV) inhibition in EBNA-1 counter-screen; P03206; ZTA-DNA binding, fluorescence polarization; inhibition, % at 11 µM; 320,000 tested, 0.15% active; in the data active means inhibition above about 33%
proCasp3 act – activates human procaspase-3; P42574; recombinant procaspase-3 D3A, Ac-DEVD-pNA absorbance 405 nm; activation, % at 8.5 µM; 330,000 tested, 0.11% active;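 active means activation above the mean of all tested compounds plus 3 SD, cut at about 21% in these data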;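 further: 0% = DMSO alone and 100% = DMSO wells spiked with extra 5 µM PC-3 D3A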
Target sequence (P42574 whole entry D9A/D28A/D175A): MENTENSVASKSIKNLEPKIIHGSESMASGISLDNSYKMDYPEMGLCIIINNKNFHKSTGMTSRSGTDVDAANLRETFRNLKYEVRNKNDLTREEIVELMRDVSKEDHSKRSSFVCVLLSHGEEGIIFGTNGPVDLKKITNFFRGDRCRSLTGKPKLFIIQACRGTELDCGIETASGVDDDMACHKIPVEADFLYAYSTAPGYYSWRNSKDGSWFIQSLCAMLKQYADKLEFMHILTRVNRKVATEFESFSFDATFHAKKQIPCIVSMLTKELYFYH
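Assay system – Procaspase-3 D3A mutant, all three cleavage aspartates alanine · Controls – DMSO-only low control, 5 µM PC-3 D3A high control · Schedule – 1 h compound preincubation, 2 h substrate hydrolysis at 25 °C · Signal – 405 nm absorbance of p-nitroaniline, reads at 0 and 120 min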
procasp7 counter – activates human procaspase-7, counter-screen for procaspase-3 activators; P55210; recombinant procaspase-7, Ac-DEVD-pNA absorbance 405 nm; D23A/D198A/D206A triple mutant, cannot self-cleave; scale: DMSO 0, 5 µM enzyme 100; activation, % at 8.5 µM; 330,000 tested, 0.093% active; AID 463210;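 active means percent activation above the screen-wide mean plus 3 SD, cut at about 25% in these data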
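Assay system: Uncleavable procaspase-7 mutant enzyme | Input: 2 µM procaspase-7 mutant as dispensed | Timing: 1 h compound preincubation, 2 h substrate cleavage, 25 °C | Repeats: One well per compound | Control set: DMSO wells as 0%, DMSO with 5 µM added PC-7 as 100% | Technique: Epi-absorbance of released pNA at 405 nm, two timepoints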
GSTO1 inh – blocks human GSTO1 in RBBP9 counter-screen; recombinant GSTO1, activity-based probe fluorescence polarization; inhibition, % at 5.96 µM; 300,000 tested, 1.1% active; AID 1974;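 active means inhibition above the campaign mean inhibition plus 3 SD, cut at about 35% in these data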;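 further: 0% = GSTO1-1 with DMSO and 100% = wells lacking GSTO1-1 enzyme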
Target sequence (P78417 whole entry, looked up): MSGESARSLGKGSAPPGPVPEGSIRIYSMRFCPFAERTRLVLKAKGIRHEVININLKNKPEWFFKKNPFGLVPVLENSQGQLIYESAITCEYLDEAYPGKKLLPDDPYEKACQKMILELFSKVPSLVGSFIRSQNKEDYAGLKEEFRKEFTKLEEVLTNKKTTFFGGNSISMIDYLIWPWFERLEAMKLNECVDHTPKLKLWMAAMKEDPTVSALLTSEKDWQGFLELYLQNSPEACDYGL
EBNA-1 inhibitor – blocks EBNA-1 binding to DNA. inhibition, % at 14.8 µM. 300,000 tested, 0.34% active. AID 1950. EBNA-1 DNA binding, fluorescence polarization; in the data active means inhibition above about 28%
Apaf-1 inh – inhibitors of human Apaf-1 apoptosome; O14727; reconstituted apoptosome caspase-3 activity, DEVD-Rh110 fluorescence; inhibition, % at 20 µM; 330,000 tested, 0.71% active; active means inhibition of at least 40% at 20 µM;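 further: plate controls were DMSO wells for no effect and DEVD-CHO caspase inhibitor wells for full effect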
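Material: reconstituted apoptosome with Apaf-1, cytochrome c, caspase-9, procaspase-3, dATP / Buffer or medium: pH 7.5 Hepes buffer with CHAPS, BSA, DTT / Also added: cytochrome c with DEVD-Rh110 / Schedule: compound with Apaf-1, dATP, procaspase-3 30 min, then 50 min reaction, room temperature / Technique: rhodamine 110 fluorescence at Ex 480/Em 540 nm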
GSTO1 inh conf – confirmation of human GSTO1 inhibitors; shares compounds with GSTO1 inh; recombinant GSTO1, probe fluorescence polarization; inhibition, % at 5.96 µM; 2,400 tested, 54% active;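 active means inhibition above the primary screen's cutoff, its mean inhibition plus 3 SD, cut at about 35% in these data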;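 further: loss of polarization as inhibitors block binding of rhodamine sulfonate ester activity probe; 0% = GSTO1 with DMSO and 100% = wells lacking GSTO1 enzyme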
GSTO1 recomb ABPP – GSTO1 (human) inhibition by gel ABPP; shares compounds with GSTO1 inh; recombinant GSTO1, gel ABPP SE-Rh probe fluorescence; inhibition, % at 1 µM; 130 tested, 30% active; AID 463110;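 active means inhibition of the enzyme GSTO1 above about 75%, limit read from the data; inactive means inhibition below that limit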
* hit, by the source's call. Most compounds without a hit are left out; they make up all but 1.8% or so of the library.

For CN(C)c1ccc(O)c2c1CC1CC3[C@@H](N(C)C)C(=O)C(C(N)=O)=C(O)[C@]3(O)C(=O)C1=C2O (some centres not stated) the results were ZTA DNA inh -11.1, proCasp3 act 8.9, procasp7 counter -9.8, GSTO1 inh 40.3*, EBNA-1 inhibitor 5.9, Apaf-1 inh -0.6 and GSTO1 inh conf 33.7.
For COc1cccc(N=Nc2ccc(O)c3ncccc23)c1 the results were ZTA DNA inh 9.1, proCasp3 act -5.0, procasp7 counter 15.7, GSTO1 inh 38.6*, EBNA-1 inhibitor -2.4, Apaf-1 inh 34.9 and GSTO1 inh conf 1.3.
`Cc1cc(=O)[nH]c(N/N=C/c2ccc(O)c(O)c2)n1` gave ZTA DNA inh -7.8, proCasp3 act 0.1, procasp7 counter -19.5, GSTO1 inh 42.1*, EBNA-1 inhibitor -11.0, Apaf-1 inh 5.1 and GSTO1 inh conf 6.8.
For C#CCOCCOCCOCCNc1nc(N2CCN(C(=O)CCCCCCCCCCNC(=O)Cn3cc(C[C@@H](C)O)nn3)CC2)nc(N2CCN(C(=O)CCCCCCCCCCNC(=O)[C@@H]([C@H](C)O)n3cc(C)nn3)CC2)n1 the results were ZTA DNA inh -3.0, proCasp3 act 6.3, procasp7 counter -1.2, GSTO1 inh 2.0, EBNA-1 inhibitor 5.2 and Apaf-1 inh 27.4.
For CCOC(=O)c1ccccc1NS(=O)(=O)c1cnn(CC)c1C the results were ZTA DNA inh -9.7, proCasp3 act 4.5, procasp7 counter -4.1, GSTO1 inh -4.1, EBNA-1 inhibitor 5.0 and Apaf-1 inh 3.6.
For O=C(O)c1cc2c(cn1)[nH]c1ccccc12 the results were ZTA DNA inh -9.0, proCasp3 act -11.8, procasp7 counter -19.5, GSTO1 inh 55.9*, EBNA-1 inhibitor -9.1, Apaf-1 inh -0.6 and GSTO1 inh conf 17.1.
For CCOc1ccc(-c2nc(CCl)cs2)cc1 the results were ZTA DNA inh 8.6, proCasp3 act -9.3, procasp7 counter 0.3, GSTO1 inh 79.3*, EBNA-1 inhibitor 2.2, Apaf-1 inh -1.1, GSTO1 inh conf 92.5* and GSTO1 recomb ABPP 69.0.
Screening COC(=O)c1ccc(N(CC(=O)NC2CCCC2)C(=O)c2ccc(C)s2)cc1 returned ZTA DNA inh -31.6, proCasp3 act 1.8, procasp7 counter -10.0, GSTO1 inh -0.9, EBNA-1 inhibitor -1.4 and Apaf-1 inh 4.2.
For CCOC(=O)CC(NS(=O)(=O)c1ccc2[nH]cc(C(=O)O)c(=O)c2c1)c1ccc(OCC)c(OC)c1 (configuration not stated) the results were ZTA DNA inh -27.7, proCasp3 act 5.9, procasp7 counter 1.3, GSTO1 inh 7.3, EBNA-1 inhibitor 3.3 and Apaf-1 inh -2.2.
O=S(=O)(Nc1ccc(O)c2ccccc12)c1cccs1 was read as ZTA DNA inh 10.4, proCasp3 act -12.5, procasp7 counter -30.9, GSTO1 inh 64.3*, EBNA-1 inhibitor -2.5, Apaf-1 inh 52.4* and GSTO1 inh conf 16.0.
`Nc1c(C(=O)NCc2ccco2)sc2nc3c(cc12)C(=O)CCC3` gave ZTA DNA inh 0.0, proCasp3 act -7.7, procasp7 counter -1.8, GSTO1 inh 47.5*, EBNA-1 inhibitor 1.6, Apaf-1 inh -1.2 and GSTO1 inh conf 22.8.
Screening Cc1cc(NC(=O)CN2C(=O)NC3(CCCCC3)C2=O)ccc1N1CCCC1 returned Apaf-1 inh -5.2.
Screening O=c1c(Cl)c(Cl)cnn1Cc1ccc(F)cc1 returned ZTA DNA inh 8.9, proCasp3 act 4.5, procasp7 counter 6.3, GSTO1 inh 9.2, EBNA-1 inhibitor 0.9 and Apaf-1 inh -10.6.
For O=C(COC(=O)c1ccc([N+](=O)[O-])o1)NCc1ccc(F)cc1 the results were proCasp3 act -7.6, procasp7 counter 6.9 and Apaf-1 inh 14.5.
`COCCn1c(=O)[nH]c(=O)c2c1nc(-c1ccc(-c3ccc(Cl)cc3[N+](=O)[O-])o1)n2Cc1ccccc1` gave ZTA DNA inh -9.1, proCasp3 act 0.8, procasp7 counter -4.5, GSTO1 inh 59.6*, EBNA-1 inhibitor -7.0, Apaf-1 inh 39.5 and GSTO1 inh conf 4.1.
O=C(OCn1ncc(Cl)c(Cl)c1=O)c1ccc(F)cc1 was read as ZTA DNA inh -0.8, proCasp3 act -3.6, procasp7 counter 0.3, GSTO1 inh 44.3*, EBNA-1 inhibitor -8.9, Apaf-1 inh 17.9 and GSTO1 inh conf 28.8.
For COC(=O)CCC(=O)OC1(C)C(=O)C2=CN(CCN3CCOCC3)C(c3ccc(OC)cc3)=CC2=C(Br)C1=O (configuration not stated) the results were ZTA DNA inh -1.9, proCasp3 act -10.1, procasp7 counter -30.1, GSTO1 inh 55.7*, EBNA-1 inhibitor 3.2, Apaf-1 inh 85.9* and GSTO1 inh conf 64.8*.
For CC(C)(c1ccccc1)c1ccc(OCC2CO2)cc1 (configuration not stated) the results were ZTA DNA inh -1.4, proCasp3 act -2.1, procasp7 counter 5.0, GSTO1 inh 94.5*, EBNA-1 inhibitor 1.5, Apaf-1 inh 13.2, GSTO1 inh conf 90.7* and GSTO1 recomb ABPP 63.0.
Screening CCC(NC(C)C)C(O)c1ccc(O)c(O)c1 (configuration not stated) returned ZTA DNA inh -5.7, proCasp3 act -5.4, procasp7 counter -4.3, GSTO1 inh 50.0*, EBNA-1 inhibitor -3.4, Apaf-1 inh -0.9 and GSTO1 inh conf 2.4.
COc1ccc(NC(=O)CNc2cc(C)ccc2C)cc1S(=O)(=O)N1CCOCC1 was read as ZTA DNA inh 5.5, proCasp3 act -1.1, procasp7 counter 2.5 and Apaf-1 inh -12.0.
`COc1ccc(NC(=O)c2cc(S(=O)(=O)N3CCc4ccccc43)cn2C)c(OC)c1` gave ZTA DNA inh -4.3, proCasp3 act -3.4, procasp7 counter 12.8, GSTO1 inh -4.5, EBNA-1 inhibitor -5.5 and Apaf-1 inh 4.1.
For Oc1ccc(CCNc2c3ccccc3nc3ccccc23)cc1O the results were ZTA DNA inh 1.3, proCasp3 act -18.1, procasp7 counter -32.1, GSTO1 inh 47.8*, EBNA-1 inhibitor -0.1, Apaf-1 inh -3.9 and GSTO1 inh conf 4.7.
Screening CCc1nnc(N/N=C/c2cc(Br)c(O)cc2O)n1N returned ZTA DNA inh -19.4, proCasp3 act -3.6, procasp7 counter -10.7, GSTO1 inh 67.7*, EBNA-1 inhibitor -3.5, Apaf-1 inh 21.7 and GSTO1 inh conf 12.8.
For CCCCN1C(=N)N([C@@H](C)CN2CCC[C@H]2CN2C(N)=NC[C@H]2CC(C)C)C[C@H]1Cc1ccccc1 the results were proCasp3 act -5.3, procasp7 counter 7.8 and Apaf-1 inh 17.7.

High-throughput results deposited in PubChem by several laboratories.
